Measurements gathered from unrelated publications.
Target: Dual specificity mitogen-activated protein kinase kinase 2 (MAP2K2, Homo sapiens, UniProt P36507)

| SMILES | read-out | action | technique | concentration | quantity | result |
| --- | --- | --- | --- | --- | --- | --- |
| Cn1cc(-c2cc(F)cc(N3CCn4c(cc5c4CCCC5)C3=O)c2CO)cc(Nc2ccc(N3CCN(C4COC4)CC3)cn2)c1=O | enzyme activity | inhibitor |  | 0.1 µM | inhibition | 11% |
| COc1ncccc1-c1cnn2ccc(N3CCN(C(=O)OC(C)C)CC3)nc12 | binding |  | competition with immobilised ligand | 1 µM | remaining binding | 91% |
| Cn1cc(-c2cccc(N3CCc4c(sc5c4CC(C)(C)C5)C3=O)c2CO)cc(Nc2ccncn2)c1=O | enzyme activity | inhibitor |  | 1 µM | inhibition | 5% |
| Nc1ncc(-c2nc(N3CCOCC3)nc(N3CCOCC3)n2)c(C(F)F)n1 | binding |  | competition with immobilised ligand | 10 µM | remaining binding | 77% |
| N#CC1(c2ccccn2)CCN(Cc2cc(C(=O)O)c(=O)n3ccccc23)CC1 | cell-free assay |  | competition with immobilised ligand | 1 µM | remaining binding | 100% |
| COc1cc(Nc2ncc(F)c(Nc3ccc4c(n3)NC(=O)C(C)(C)O4)n2)cc(OC)c1OC | binding |  | competition with immobilised ligand | 10 µM | inhibition | 87% |
| O=c1[nH]c2ccccc2n1C1CCN(Cc2ccc(-c3[nH]c4cc5ncnc5cc4nc3-c3ccccc3)cc2)CC1 | cell-free assay |  |  | 0.5 µM | remaining signal | 86.6% |
| Cc1nn(C)cc1-c1nc2c(N3CCN(Cc4ccc(Cl)cc4)CC3)c(Cl)cnc2[nH]1 | binding |  | competition with immobilised ligand | 1 µM | remaining binding | 100% |
| CC(C)(C)c1cc(C=C(C#N)C#N)cc(Br)c1O | enzyme activity | inhibitor |  | 0.5 µM | remaining activity | 85.8% |
| Cn1cncc1[C@@](O)(COc1ccc(C#N)cc1-c1ccc(OC(F)(F)F)cc1)c1ccc(C#N)cc1 | cell-free assay |  | competition with immobilised ligand | 1 µM | remaining binding | 74% |
